From paper PMC4281097 (Journal of Medicinal Chemistry, 2014)
Entries after “also recorded” stand apart in the source; their conditions may differ. Read-outs that look alike come from different tables or passages of the source.

What was measured:
EWS-FLI1 [1] = molecular target: T1, EWS-FLI1 (Homo sapiens, UniProt Q01543+Q01844); assay: EWS-FLI1/NR0B1 reporter luciferase assay in transfected COS7 cells; assay type: cell-based; details: COS7 cells transfected with EWS-FLI1 and NR0B1 reporter, 20 h treatment
T1 sequence (Q01844 1-264): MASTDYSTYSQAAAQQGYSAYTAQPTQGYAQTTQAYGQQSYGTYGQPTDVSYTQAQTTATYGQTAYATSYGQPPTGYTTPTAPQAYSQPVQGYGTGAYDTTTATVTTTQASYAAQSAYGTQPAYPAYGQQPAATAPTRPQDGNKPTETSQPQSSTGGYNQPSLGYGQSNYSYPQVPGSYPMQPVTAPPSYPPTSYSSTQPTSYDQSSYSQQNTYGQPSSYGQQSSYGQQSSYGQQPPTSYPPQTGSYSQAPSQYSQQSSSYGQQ
T1 sequence (Q01543 220-452): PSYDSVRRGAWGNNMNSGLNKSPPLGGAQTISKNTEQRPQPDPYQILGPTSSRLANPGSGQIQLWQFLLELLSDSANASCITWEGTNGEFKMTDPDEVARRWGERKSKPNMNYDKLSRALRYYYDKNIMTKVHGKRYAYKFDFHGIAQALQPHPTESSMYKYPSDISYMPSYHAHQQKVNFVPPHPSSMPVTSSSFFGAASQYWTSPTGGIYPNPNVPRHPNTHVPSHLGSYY
Procedure, shortened: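 COS7 cells (DMEM, 10% FBS) transiently co-transfected with NR0B1 luciferase reporter carrying EWS-FLI1 binding sites plus full-length EWS-FLI1 or empty pCI-neo vector. Treated 1.5 h post-transfection with test compound at 0.05, 0.15, 0.5, 1.5, 5 or 15 μM, or DMSO. Luciferase measured 20 h later. IC50 from sigmoidal dose–response fit. Quadruplicate wells, mean ± SD of a representative experiment.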

[2] = tested on: ES cell lines (TC32 and TC71); assay: Cell proliferation assay in ES cell lines; assay type: cell-based, human; details: for Growth inhibition / antiproliferative activity in words: ES cell lines containing EWS-FLI1; for GI50: read-out: GI50 bound used to select compounds for the reporter assay
TC32 cells [3] = assay: Cell proliferation assay; assay type: cell-based, human; details: for Fold loss of growth inhibitory activity in TC32 cells compared to 2: relative to 2
TC32 cells [4] = details: cited from earlier work
EWS-FLI1 [5] = molecular target: T1, EWS-FLI1; assay: ELISA-like binding assay of biotin conjugate to immobilized recombinant EWS-FLI1
Procedure, shortened: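 EWS-FLI1 expressed in BL21 (1 mM IPTG, 2 h, 27 °C) and recovered from inclusion bodies. Denatured in guanidinium, Ni-chelate purified, refolded on-column by gradient out of urea, then imidazole-eluted. Wells coated overnight with 20 nM protein and blocked with 4% BSA/PBS (1 h, rt). Biotinylated test compound from DMSO stock added for 1 h. Detection used HRP-streptavidin (1:5000, 1 h, rt) and colorimetric substrate read at 405 nm.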

BSA = BSA (Bos taurus, UniProt P02769); assay: ELISA-like binding assay, immobilized BSA control; design: species or system bovine; details: BSA immobilized instead of EWS-FLI1
Procedure, shortened: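 BSA immobilized in wells in place of recombinant EWS-FLI1. Biotinylated test compound, diluted from DMSO stock in assay buffer, was incubated 1 h. Wells washed five times. Detection used HRP-streptavidin (1:5000, 1 h, room temperature) and colorimetric substrate, with absorbance at 405 nm.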

PANC1 cells = assay: Cell proliferation assay; assay type: cell-based, human; details: PANC1 cells (selectivity control)
Procedure, shortened: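 TC71 grown in RPMI with 10% FBS and 1% HEPES; PANC1 in DMEM with 10% FBS; both at 37 °C, 5% CO2. Cells plated in colorless medium at 5000–15000 cells/well depending on line. Test compound or DMSO vehicle added the day after plating. Viable cells quantified by MTT or WST-1 after 3 days of treatment. GI50 derived by nonlinear regression.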

Chain of BSA (P02769 25-607): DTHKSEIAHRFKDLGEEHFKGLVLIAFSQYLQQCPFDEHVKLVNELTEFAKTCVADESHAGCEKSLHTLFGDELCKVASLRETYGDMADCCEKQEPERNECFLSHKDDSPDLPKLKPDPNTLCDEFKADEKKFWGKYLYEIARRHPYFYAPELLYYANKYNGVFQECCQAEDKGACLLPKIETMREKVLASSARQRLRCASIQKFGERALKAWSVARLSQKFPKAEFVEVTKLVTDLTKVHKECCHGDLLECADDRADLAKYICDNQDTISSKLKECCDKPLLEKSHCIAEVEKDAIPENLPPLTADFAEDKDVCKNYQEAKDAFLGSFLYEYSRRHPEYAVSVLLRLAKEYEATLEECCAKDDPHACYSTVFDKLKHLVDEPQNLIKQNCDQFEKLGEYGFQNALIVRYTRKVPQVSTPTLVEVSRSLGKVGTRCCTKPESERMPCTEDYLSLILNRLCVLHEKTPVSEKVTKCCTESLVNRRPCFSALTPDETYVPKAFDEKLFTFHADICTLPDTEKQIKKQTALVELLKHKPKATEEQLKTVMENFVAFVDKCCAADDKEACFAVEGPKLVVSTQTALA

What does the source list for `COc1ccc(C(=O)CC2(OC)C(=O)Nc3c(Cl)ccc(Cl)c32)cc1` (centres unmarked) [compound 11, 4,7-Dichloro-3-methoxy-3-(2-(4-methoxyphenyl)-2-oxoethyl)indolin-2-one]?
Inhibition of EWS-FLI1 transcriptional activity in words (EWS-FLI1 [1]): did not display any inhibition; Growth inhibition / antiproliferative activity in words [2]: complete loss of inhibitory activity; also recorded: no antiproliferative activity

With `COc1ccc(C(=O)CC2(O)C(=O)Nc3c(Cl)ccc(Cl)c32)c(OC)c1` (centres unmarked) [9c, 4,7-Dichloro-3-(2-(2,4-dimethoxyphenyl)-2-oxoethyl)-3-hydroxyindolin-2-one] as the molecule, how does the “Inhibition of EWS-FLI1 transcriptional activity in words” value (EWS-FLI1 [1]) read?
The value was “lower than 2”.

Which “Growth inhibition / antiproliferative activity in words” value [2] does the source give for `O=C(CC1(O)C(=O)Nc2c(Cl)ccc(Cl)c21)c1ccc(Oc2ccccc2)cc1` (centres unmarked) [9q, 4,7-Dichloro-3-hydroxy-3-(2-oxo-2-(4-phenoxyphenyl)ethyl)indolin-2-one] here?
Its value is “complete loss of activity”.

For `CN(C)c1ccc(C(=O)CC2(O)C(=O)Nc3c(Cl)ccc(Cl)c32)cc1` (centres unmarked) [9u, 4,7-Dichloro-3-(2-(4-(dimethylamino)phenyl)-2-oxoethyl)-3-hydroxyindolin-2-one], which “GI50 in TC32 cells” value (TC32 cells [3]) is on record?
The value was 260 nM.

And the “Fold increase in potency compared to 2” value ([2]; ES cells, relative to 2)?
The value was “over 3 fold”.

Which “Growth inhibition / antiproliferative activity in words” value [2] does the source give for `COc1ccc(C(=O)CC2(O)C(=O)N(c3ccccc3)c3c(Cl)ccc(Cl)c32)cc1` (centres unmarked) [14b, 4,7-Dichloro-3-hydroxy-3-(2-(4-methoxyphenyl)-2-oxoethyl)-1-phenylindolin-2-one] here?
Its value is “complete loss of activity”.

Which “Growth inhibition / antiproliferative activity in words” value [2] does the source give for `COc1cccc(C(=O)CC2(O)C(=O)Nc3c(Cl)ccc(Cl)c32)c1` (centres unmarked) [9b, 4,7-Dichloro-3-hydroxy-3-(2-(3-methoxyphenyl)-2-oxoethyl)indolin-2-one] here?
The value was “reduced inhibition of cell growth”.

For “4,7-Dichloro-3-(2-(4-ethoxyphenyl)-2-oxoethyl)-3-hydroxyindolin-2-one [9n]”, which “Growth inhibition / antiproliferative activity in words” value [2] is on record?
The value was “complete loss of activity”.

For `COc1ccc(C(=O)CC2(O)C(=O)Nc3c(Cl)ccc(Cl)c32)cc1` (single isomer, unassigned) [S-(−) enantiomer of 2], which “Fold more potent in vitro than racemic 2” value (TC32 cells [4]; in vitro) is on record?
The value was 4 fold.

And the GI50 (TC32 cells [4]; read-out: GI50 of single enantiomer, in vitro, TC32 cells)?
Its GI50 is 280 nM.

Which “Growth inhibition / antiproliferative activity in words” value [2] does the source give for `Nc1ccc(C(=O)CC2(O)C(=O)Nc3c(Cl)ccc(Cl)c32)cc1` (centres unmarked) [9s, 3-[2-(4-Aminophenyl-2-oxoethyl)]-4,7-dichloro-3-hydroxyl 1,3-dihydroindol-2-one] here?
The value was “complete loss of activity”.

Which results are given for “4,7-Dichloro-3-methoxy-3-(2-(4-methoxyphenyl)-2-oxoethyl)indolin-2-one [14a]”?
Fold loss of growth inhibitory activity in TC32 cells compared to 2 (TC32 cells [3]): 2 fold; Inhibition of EWS-FLI1 transcriptional activity in words (EWS-FLI1 [1]): modest inhibitory effects; GI50 ([2]; ES cells): ≤ 2700 nM

Which “Inhibition of EWS-FLI1 transcriptional activity in words” value (EWS-FLI1 [1]) does the source give for “4,7-Dichloro-3-hydroxyl-3-(2-oxo-2-p-tolylethyl)-1,3-dihydroindol-2-one [9m]” here?
Its value is “lower than 2”.

And the “Fold loss of growth activity / potency compared to 2” value ([2]; ES cells, relative to 2)?
The value was 3 fold.

And the GI50 ([2]; ES cells)?
The GI50 was ≤ 2700 nM.

Which “In vitro activity of enantiomer in words” value (TC32 cells [4]; in vitro) does the source give for `COc1ccc(C(=O)C[C@]2(O)C(=O)Nc3c(Cl)ccc(Cl)c32)cc1` [R-(+)] here?
The value was “almost inactive”.

For `CN(C(=O)CCCCCNC(=O)CCCC[C@H]1SCC2NC(=O)NC21)c1ccc(C(=O)CC2(O)C(=O)Nc3c(Cl)ccc(Cl)c32)cc1` (stereo partly drawn) [compound 24, N-(4-(2-(4,7-Dichloro-3-hydroxy-2-oxoindolin-3-yl)acetyl)phenyl)-N-methyl-6-(5-((4R)-2-oxohexahydro-1H-thieno[3,4-d]imidazol-4-yl)pentanamido)hexanamide], which “Concentration at which binding saturation was reached” value (EWS-FLI1 [5]) is on record?
The value was 20 µM.

And the “Binding to immobilized BSA in words” value (BSA)?
The value was “No binding was detected”.

Which “Growth inhibition / antiproliferative activity in words” value [2] does the source give for `COc1cccc(C(=O)CC2(O)C(=O)Nc3c(Cl)ccc(Cl)c32)c1OC` (centres unmarked) [9e, 4,7-Dichloro-3-(2-(2,3-dimethoxyphenyl)-2-oxoethyl)-3-hydroxyindolin-2-one] here?
Its value is “reduced inhibition of cell growth”.

For `COc1cc(OC)cc(C(=O)CC2(O)C(=O)Nc3c(Cl)ccc(Cl)c32)c1` (centres unmarked) [9d, 4,7-Dichloro-3-(2-(3,5-dimethoxyphenyl)-2-oxoethyl)-3-hydroxyindolin-2-one], which “Fold loss of growth inhibitory activity in TC32 cells compared to 2” value (TC32 cells [3]) is on record?
Its value is ~10 fold.

For `COc1ccc(C(=O)CC2(O)C(=O)Nc3c(Cl)ccc(Cl)c32)cn1` (centres unmarked) [compound 18, 4,7-Dichloro-3-hydroxy-3-(2-(6-methoxypyridin-3-yl)-2-oxoethyl)indolin-2-one], which “Growth inhibition / antiproliferative activity in words” value [2] is on record?
Its value is “complete loss of growth inhibition”.

Which “Inhibition of EWS-FLI1 transcriptional activity in words” value (EWS-FLI1 [1]) does the source give for `COc1ccccc1C(=O)CC1(O)C(=O)Nc2c(Cl)ccc(Cl)c21` (centres unmarked) [9a, 4,7-Dichloro-3-hydroxy-3-(2-(2-methoxyphenyl)-2-oxoethyl)indolin-2-one] here?
The value was “did not inhibit”.

And the “Growth inhibition / antiproliferative activity in words” value [2]?
The value was “reduced inhibition of cell growth; also recorded: no antiproliferative activity”.

For `COc1ccc(C(=O)CC2(O)C(=O)Nc3c(OC)ccc(OC)c32)cc1` (centres unmarked) [6e, 3-Hydroxy-4,7-dimethoxy-3-(2-(4-methoxyphenyl)-2-oxoethyl)indolin-2-one], which “GI50 in TC32 cells” value (TC32 cells [3]) is on record?
The value was 1000 nM.

With `O=C(CC1(O)C(=O)Nc2c(Cl)ccc(Cl)c21)c1ccc(Cl)cc1` (centres unmarked) [compound 1, 4,7-dichloro-3-(2-(4-chlorophenyl)-2-oxoethyl)-3-hydroxyindolin-2-one] as the molecule, how does the “GI50 in TC32 cells” value (TC32 cells [4]; TC32 cells) read?
The value was 20000 nM.

Which results are given for `O=C(CC1(O)C(=O)Nc2c(Cl)ccc(Cl)c21)c1ccc(C(F)(F)F)cc1` (centres unmarked) [9j, 4,7-Dichloro-3-hydroxy-3-(2-oxo-2-(4-(trifluoromethyl)phenyl)ethyl)indolin-2-one]?
Inhibition of PANC1 cell growth in words (PANC1 cells): inhibited PANC1 cells growth; Fold loss of growth inhibitory activity in TC32 cells compared to 2 (TC32 cells [3]): 3 fold

For `COc1ccc(C(=O)CC2(O)C(=O)Nc3c(Cl)ccc(Cl)c32)c(OC)c1OC` (centres unmarked) [9f, 4,7-Dichloro-3-hydroxy-3-(2-oxo-2-(2,3,4-trimethoxyphenyl)ethyl)indolin-2-one], which “Fold loss of growth activity / potency compared to 2” value ([2]; ES cells, relative to 2) is on record?
Its value is 3 fold.

With `CC(C)Oc1ccc(C(=O)CC2(O)C(=O)Nc3c(Cl)ccc(Cl)c32)cc1` (centres unmarked) [9p, 4,7-Dichloro-3-hydroxy-3-(2-(4-isopropoxyphenyl)-2-oxoethyl)indolin-2-one] as the molecule, how does the “Growth inhibition / antiproliferative activity in words” value [2] read?
Its value is “complete loss of activity”.

Which “Inhibition of EWS-FLI1 transcriptional activity in words” value (EWS-FLI1 [1]) does the source give for `COc1ccc(C(=O)CC2(OC)C(=O)N(C)c3c(Cl)ccc(Cl)c32)cc1` (centres unmarked) [compound 15, 4,7-Dichloro-3-methoxy-3-(2-(4-methoxyphenyl)-2-oxoethyl)-1-methylindolin-2-one] here?
Its value is “modest inhibitory effects”.

What about the “Growth inhibition / antiproliferative activity in words” value [2] of the same molecule?
The value was “inactive; also recorded: no antiproliferative activity”.

With `COc1ccc(C(=O)/C=C2\C(=O)Nc3c(Cl)ccc(Cl)c32)cc1` [compound 10, (Z)-4,7-Dichloro-3-(2-(4-methoxyphenyl)-2-oxoethylidene)indolin-2-one] as the molecule, how does the “GI50 in TC32 cells” value (TC32 cells [3]) read?
Its value is 1000 nM.
